Experimental data published in ChEMBL document CHEMBL3271971, “Antineoplastic and biochemical properties of arylsulfonylhydrazones of 2-formylpyridine N-oxide” (J Med Chem, 1976).

How the values were obtained:
[1] = Antineoplastic activity against 1-formylisoquinoline thiosemicarbazone-resistant mouse S180A cells allografted in CD-1 mouse assessed as average survival at 40 mg/kg administered qd for 6 days (reference value: 14.4 +/- 0.9 days); assay type: functional
Outline: (§1)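 Ascitic tumours were transplanted from an appropriate donor mouse carrying a 7-day tumour growth. Drug was given at 10–60 mg/kg/day for six consecutive days. Sensitivity was judged by prolongation of survival time relative to untreated tumour-bearing controls. Mice were weighed throughout, and percentage weight change from onset to end of therapy indicated toxicity.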

Mus musculus [2] = assay: Effect on DNA synthesis in tumor of CD-1 mouse allografted with mouse S180A cells assessed as [3H]-thymidine incorporation at 10 mg/kg, ip pretreated for 1 hr followed by radiotracer-addition measured after 1 hr relative to control; assay type: functional; details: route intraperitoneal
Outline: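 Sarcoma 180 ascites cells implanted 6 days earlier. Mice received a single ip dose of 10–80 mg/kg, then 1 h later an ip tracer: 200 μg thymidine-3H, 200 μg uridine-3H or 125 μg DL-leucine-14C. Tracer was incorporated for 1 h. Specific activity of tumor-cell DNA, RNA or protein is expressed as % of untreated controls. Values are means of 4-16 mice, each analyzed separately.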

Mus musculus [3] = assay: Toxicity in CD-1 mouse allografted with mouse EAC cells assessed as change in body weight at 60 mg/kg administered qd for 6 days (reference value: 26.8%); assay type: organism-based, Ehrlich; set-up: dose 60 mg/kg; details: in vivo, 144 h
Outline: (§2)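 Ascitic tumors were transplanted from a donor mouse bearing a 7-day tumor. Daily doses were given for six consecutive days. Percentage body-weight change from onset to termination of therapy served as the index of drug toxicity.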

Mus musculus [4] = assay: Toxicity in CD-1 mouse allografted with mouse S180A cells assessed as change in body weight at maximum effective dose administered qd for 6 days (reference value: 23.2%); assay type: organism-based; details: 144 h
Mus musculus [5] = assay: Toxicity in CD-1 mouse allografted with mouse EAC cells assessed as change in body weight at 40 mg/kg administered qd for 6 days (reference value: 26.8%); assay type: organism-based, Ehrlich; set-up: dose 40 mg/kg; details: in vivo, 144 h; outline: as §2
Ehrlich [6] = assay: Antineoplastic activity against mouse EAC cells allografted in CD-1 mouse assessed as mouse survival at 60 mg/kg administered qd for 6 days measured for 50 days relative to control; assay type: functional; outline: as §1
Ehrlich [7] = assay: Antineoplastic activity against mouse EAC cells allografted in CD-1 mouse assessed as mouse survival at 20 mg/kg administered qd for 6 days measured for 50 days relative to control; assay type: functional; outline: as §1

Cc1ccc(S(=O)(=O)N/N=C/c2cccc[n+]2[O-])cc1
Survival [1]: 24.4 days | Activity (Mus musculus [2]): 71% | Activity (Mus musculus [3]): -1.8% | Activity (Mus musculus [4]): -8% | Activity (Mus musculus [5]): -3.3% | survival at 60 mg/kg (Ehrlich [6]): 40% | survival at 20 mg/kg (Ehrlich [7]): 10%
